hERG rescue – compounds protecting human hERG from proarrhythmic drug block; CHO-hERG, FluxOR thallium flux, dofetilide IC70 present; 310,000 tested, 0.51% active; activation (rescue from dofetilide block), less the hit threshold, % at 10 µM;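 active = activation above the mean of controls blocked by dofetilide plus 5 SD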;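 note: thallium influx through hERG after potassium depolarization seen as dye fluorescence rise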
KCNQ1 pot – human KCNQ1 channel potentiation or activation | CHO-K1 KCNQ1, thallium flux FluxOR fluorescence; stronger effect = higher value | 310,000 tested, 0.35% active | AID 2648 | B-score at 10 µM;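 active = fluorescence ratio B-score, a plate-corrected score, at least three library SD, with initial intensity B-score within 5 SD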
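Assay system: CHO-K1 cells stably expressing KCNQ1; Medium: assay buffer with matched DMSO; Also added: K+/Tl+ depolarizing stimulus; Dosing: single dose; Timing: dye 90 min, compound 20 min, room temperature; Measured by: kinetic FluxOR thallium fluorescence, 10-s 1-Hz baseline, 110-s post-stimulus read; Read-out: peak-minus-minimum fluorescence over initial fluorescence, negative-control normalized, B-scored.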
KCNK9 inh – inhibitors of human KCNK9 two-pore domain potassium channel; Q9NPC2; HEK293 KCNK9, FluxOR thallium flux fluorescence; stronger effect = lower value; B-score at 10 µM; 310,000 tested, 1.2% active;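 active = ratio B-score over 3 SD below the library mean, with starting fluorescence within 5 SD of its mean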;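 note: negative B-score means less thallium flux so channel inhibition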
Target sequence (Q9NPC2 whole entry, looked up, the tested form may be a part): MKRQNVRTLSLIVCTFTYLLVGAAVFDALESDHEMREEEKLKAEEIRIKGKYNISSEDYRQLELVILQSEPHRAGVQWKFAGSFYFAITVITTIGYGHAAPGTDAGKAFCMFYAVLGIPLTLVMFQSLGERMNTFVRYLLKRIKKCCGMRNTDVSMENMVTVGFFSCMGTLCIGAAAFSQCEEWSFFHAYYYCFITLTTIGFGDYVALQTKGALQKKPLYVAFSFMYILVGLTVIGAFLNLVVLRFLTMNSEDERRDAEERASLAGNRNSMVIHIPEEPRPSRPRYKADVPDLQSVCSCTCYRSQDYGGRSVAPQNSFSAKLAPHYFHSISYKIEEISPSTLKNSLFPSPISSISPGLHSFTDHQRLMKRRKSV
KCNQ1 inh – inhibitors of human KCNQ1 potassium channel | P51787 | CHO-K1 KCNQ1, FluxOR thallium flux fluorescence; stronger effect = higher value | B-score at 10 µM | 310,000 tested, 1.3% active | AID 2642;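 active = compounds whose thallium flux B-score, printed positive for inhibition, exceeds three library SD while starting fluorescence stays within three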;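 note: channel opened by potassium depolarization with thallium stimulus after 20 min compound exposure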
Kir21 block – inhibitors of mouse Kir2.1 inward-rectifier potassium channel | HEK293-Kir2.1, FluxOR thallium flux fluorescence; stronger effect = lower value | 310,000 tested, 0.85% active | B-score at 10 µM | AID 1672 | P35561;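 active = fluorescence ratio B-score at or below minus 3 SD of library scores, with starting-brightness B-score within 2 SD, cut at about -4.2 in these data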;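 note: channel flux triggered by added potassium and thallium sulfate stimulus; B-score of peak minus minimum fluorescence over baseline after thallium stimulus; more negative B-score means stronger Kir2.1 block with less thallium influx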
KCNK3 block – human KCNK3 channel inhibition, primary screen; O14649; CHO-KCNK3 thallium flux, FluxOR fluorescence; stronger effect = lower value; B-score at 10 µM; 340,000 tested, 0.84% active; AID 602410;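 active = B-score under library mean minus 4 SD, starting fluorescence ratio at most library mean plus 5 SD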;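 note: more negative B-score means stronger inhibition of thallium flux through KCNK3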
Target sequence (O14649 whole entry, looked up): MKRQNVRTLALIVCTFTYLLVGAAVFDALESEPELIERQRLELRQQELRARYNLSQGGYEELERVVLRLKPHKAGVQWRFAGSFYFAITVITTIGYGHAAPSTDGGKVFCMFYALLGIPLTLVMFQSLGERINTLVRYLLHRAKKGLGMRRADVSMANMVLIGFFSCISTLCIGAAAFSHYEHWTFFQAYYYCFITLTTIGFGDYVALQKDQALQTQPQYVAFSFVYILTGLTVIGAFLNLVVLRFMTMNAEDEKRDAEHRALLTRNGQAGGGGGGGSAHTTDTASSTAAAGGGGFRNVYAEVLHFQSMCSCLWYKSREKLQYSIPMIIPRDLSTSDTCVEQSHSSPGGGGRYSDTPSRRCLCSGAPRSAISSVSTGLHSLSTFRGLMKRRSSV
KCNQ1 block val – human KCNQ1 channel inhibition, validation assay; AID 588353; 1,600 tested, 93% active; shares compounds with KCNQ1 inh; KCNQ1 cell line, FluxOR thallium flux fluorescence; inhibition, % at 10 µM;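 active = primary screen active, with duplicate mean exceeding buffer control mean plus 3 SD of buffer wells, cut at about 28% in these data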
CHO Tl flux – counter-screen for KCNQ1 inhibitors: effect in parental CHO cells; shares compounds with KCNQ1 inh; parental CHO-K1, FluxOR thallium flux fluorescence ratio; stronger effect = lower value; zero means no signal rise above baseline; AID 588366; 1,600 tested, 21% active; fluorescence ratio (Tl flux) at 10 µM;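 active = mean of duplicate thallium-flux fluorescence ratios in parental host cells more than 5 SD below the buffer control mean, cut at about 0.38 in these data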;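 note: ratio is peak minus minimum fluorescence divided by baseline fluorescence; actives read low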
KCNQ1 APC inh – confirmation of human KCNQ1 potassium channel inhibitors by electrophysiology; shares compounds with KCNQ1 inh; KCNQ1-CHO cells, automated patch clamp current; calls only at 10 µM; 490 tested, 20% active; AID 624120;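 active = KCNQ1 current drop exceeding 3 SD of negative control wells, seen in both duplicate runs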;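 note: steady state current during a 2 s step from -80 to +40 mV; negative values mean current inhibition and positive values mean potentiation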
KCNQ2 inh – KCNQ1 inhibitor that also blocks rat KCNQ2 channel; shares compounds with KCNQ1 inh; KCNQ2 cells, FluxOR thallium flux fluorescence; inhibition, % at 10 µM; 1,600 tested, 71% active; AID 651746;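 active = mean percent inhibition of the KCNQ2 thallium signal more than 5 SD above the buffer-only control wells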;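 note: KCNQ2 expressed in CHO cells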
KCNQ1 KCNE1 spec – KCNQ1 inhibitor that also blocks human KCNQ1/KCNE1 channel. shares compounds with KCNQ1 inh. KCNQ1/KCNE1 cells, FluxOR thallium flux fluorescence. inhibition, % at 10 µM. 1,600 tested, 77% active. AID 652147;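 active = mean percent inhibition of duplicate wells above the buffer-only control mean plus 3 SD of those controls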
A number is an active result. The list is not random: actives were taken first. Their share in the collection is about 3.7%.

How did CCC1=C(OC(=O)N(CC)CC)N2C(=O)OC(=NCc3ccccc3)[C@]2(C)[C@H]2C1=CC[C@H]1C(=O)N(CC(=O)OC)C(=O)[C@H]12 do in these assays?
hERG rescue: inactive; KCNQ1 pot: inactive; KCNK9 inh: inactive; KCNQ1 inh: inactive; Kir21 block: inactive; KCNK3 block: inactive

How did CCOC(=O)Cc1nn[nH]n1 do in these assays?
hERG rescue: inactive; KCNQ1 pot: inactive; KCNK9 inh: inactive; KCNQ1 inh: 7; Kir21 block: inactive; KCNK3 block: inactive; KCNQ1 block val: inactive; CHO Tl flux: inactive; KCNQ2 inh: inactive; KCNQ1 KCNE1 spec: 37%

Results for O=C(Nc1ccc(F)cc1)c1ccccc1NS(=O)(=O)N1CCCC1 ?
hERG rescue: inactive; KCNQ1 pot: inactive; KCNK9 inh: inactive; KCNQ1 inh: 7; Kir21 block: inactive; KCNK3 block: inactive; KCNQ1 block val: 82.0; CHO Tl flux: inactive; KCNQ2 inh: 67.3%; KCNQ1 KCNE1 spec: inactive

How did O=C1c2cccc3c(O)ccc(c23)C(=O)N1Cc1ccco1 do in these assays?
hERG rescue: inactive; KCNQ1 pot: inactive; KCNK9 inh: inactive; KCNQ1 inh: 22; Kir21 block: inactive; KCNK3 block: inactive; KCNQ1 block val: active; CHO Tl flux: 0.0105; KCNQ2 inh: inactive; KCNQ1 KCNE1 spec: inactive

How did CC1(C)CC(=O)C(C(C2=C(O)CC(C)(C)CC2=O)c2ccc(O)c([N+](=O)[O-])c2)=C(O)C1 do in these assays?
hERG rescue: inactive; KCNQ1 pot: inactive; KCNK9 inh: inactive; KCNQ1 inh: inactive; Kir21 block: inactive; KCNK3 block: inactive

How did CN(C)c1ccc(N=Nc2ccccc2C(=O)OCC(=O)N(C)c2ccccc2)cc1 do in these assays?
hERG rescue: inactive; KCNQ1 pot: inactive; KCNK9 inh: inactive; KCNQ1 inh: 8; Kir21 block: inactive; KCNK3 block: inactive; KCNQ1 block val: 99.0; CHO Tl flux: inactive; KCNQ1 APC inh: inactive; KCNQ2 inh: 93.0%; KCNQ1 KCNE1 spec: 121.0%

Results for c1ccc(-c2nnc(CN3CCN(c4ccccc4)CC3)o2)cc1 ?
hERG rescue: inactive; KCNQ1 pot: inactive; KCNK9 inh: inactive; KCNQ1 inh: inactive; Kir21 block: inactive; KCNK3 block: inactive

Results for COc1cc(S(=O)(=O)n2c(C)nc3ccccc32)ccc1F ?
hERG rescue: inactive; KCNQ1 pot: inactive; KCNK9 inh: inactive; KCNQ1 inh: inactive; Kir21 block: inactive; KCNK3 block: inactive

How did CC1(C)CCN2CCC(C)(C)c3c(O)ccc1c32 do in these assays?
hERG rescue: inactive; KCNQ1 pot: inactive; KCNK9 inh: inactive; KCNQ1 inh: 11; Kir21 block: inactive; KCNK3 block: inactive; KCNQ1 block val: 70.0; CHO Tl flux: inactive; KCNQ2 inh: 62.3%; KCNQ1 KCNE1 spec: 58.0%

What do the screens show for `CC(C)(C)c1ccc(OCCC(=O)Nc2cccc(S(=O)(=O)N3CCCC3)c2)cc1`?
hERG rescue: inactive; KCNQ1 pot: inactive; KCNK9 inh: inactive; KCNQ1 inh: 8; Kir21 block: inactive; KCNK3 block: inactive; KCNQ1 block val: 34.5; CHO Tl flux: inactive; KCNQ2 inh: 83.7%; KCNQ1 KCNE1 spec: 66.0%

What do the screens show for `CC(C)N1CCN(Cc2cc3ccccc3[nH]2)CC1CCO` (stereo unspecified)?
hERG rescue: inactive; KCNQ1 pot: inactive; KCNK9 inh: inactive; KCNQ1 inh: inactive; Kir21 block: inactive; KCNK3 block: inactive

How did CC1CCCCC1NC(=S)Nc1ccc(SC(F)F)cc1 (stereo unspecified) do in these assays?
hERG rescue: inactive; KCNQ1 pot: inactive; KCNK9 inh: inactive; KCNQ1 inh: 7; Kir21 block: inactive; KCNK3 block: inactive; KCNQ1 block val: 65.5; CHO Tl flux: inactive; KCNQ2 inh: inactive; KCNQ1 KCNE1 spec: 39.5%

How did C=CCNC(=S)Nc1ccc(OC(F)F)c(Cl)c1 do in these assays?
hERG rescue: inactive; KCNQ1 pot: inactive; KCNK9 inh: inactive; KCNQ1 inh: 9; Kir21 block: inactive; KCNK3 block: inactive; KCNQ1 block val: inactive; CHO Tl flux: inactive; KCNQ2 inh: 61.0%; KCNQ1 KCNE1 spec: inactive

Results for CCOC(=O)C(Cc1ccccc1)NC(C)=O (stereo unspecified) ?
hERG rescue: inactive; KCNQ1 pot: inactive; KCNK9 inh: inactive; KCNQ1 inh: inactive; Kir21 block: inactive; KCNK3 block: inactive

Results for COc1ccc(C(=O)Nn2c(SCC(=O)NC3CCCCC3)nc3ccccc3c2=O)cc1 ?
hERG rescue: inactive; KCNQ1 pot: inactive; KCNK9 inh: inactive; KCNQ1 inh: inactive; Kir21 block: inactive; KCNK3 block: inactive

What do the screens show for `O=C(NCC1CCCO1)c1cc2c(=O)[nH]c3ccccc3c2s1` (stereo unspecified)?
hERG rescue: inactive; KCNQ1 pot: inactive; KCNK9 inh: inactive; KCNQ1 inh: inactive; Kir21 block: inactive; KCNK3 block: inactive

What do the screens show for `COc1cc(NC(=O)c2ccnnc2)cc(C(=O)Nc2cccc(C(F)(F)F)c2)c1`?
hERG rescue: inactive; KCNQ1 pot: inactive; KCNK9 inh: inactive; KCNQ1 inh: 9; Kir21 block: inactive; KCNK3 block: inactive; KCNQ1 block val: 92; CHO Tl flux: inactive; KCNQ2 inh: 111%; KCNQ1 KCNE1 spec: 117%

What do the screens show for `Cc1ccc(C)c(-c2cc(C(=O)Nc3nccs3)c3ccccc3n2)c1`?
hERG rescue: inactive; KCNQ1 pot: inactive; KCNK9 inh: -7.8; KCNQ1 inh: 8; Kir21 block: inactive; KCNK3 block: inactive; KCNQ1 block val: 88; CHO Tl flux: inactive; KCNQ1 APC inh: inactive; KCNQ2 inh: 102%; KCNQ1 KCNE1 spec: 125%

Results for Cc1ccc(NS(=O)(=O)c2ccc(Cl)nc2)c(C)c1 ?
KCNK3 block: inactive

Results for Cc1cnc(NC(=O)C2CC=CCC2)s1 (stereo unspecified) ?
hERG rescue: inactive; KCNQ1 pot: inactive; KCNK9 inh: inactive; KCNQ1 inh: inactive; Kir21 block: inactive; KCNK3 block: inactive

Source: PubChem BioAssay
